Calls of active or inactive are those of the source. The rule behind the calls is not given here.
Key:
Escherichia coli = assay: Antibacterial activity against Escherichia coli ATCC 25922 at 100 ug/mL after 24 hrs by disk diffusion method; type: functional, organism-based
Outline: (§1)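 Paper-disc diffusion on Mueller Hinton agar, pH 7.4 ± 0.2 at 25 °C. Whatman No. 2 discs (5 mm) were heat-sterilized at 160 °C for 30 min, loaded with DMSO test solution at 100 µg/10 µL and dried, then laid on the agar. Plates were held 1 h in the refrigerator for diffusion, then incubated 24 h at 37 °C. Inhibition zone diameter was read in mm. DMSO served as solvent control; ciprofloxacin disc as reference.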

Staphylococcus aureus = assay: Antibacterial activity against Staphylococcus aureus ATCC 25923 at 100 ug/mL after 24 hrs by disk diffusion method; type: functional; details: ATCC 25923, 24 h, read-out: DIZ; outline: as §1
Candida albicans = assay: Antifungal activity against Candida albicans ATCC 10231 at 100 ug/mL after 24 hrs by disk diffusion method; type: functional; details: ATCC 10231, 24 h, read-out: DIZ
Outline: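 Disc diffusion as for the antibacterial test, on agar medium of glucose, peptone and Sabouraud dextrose agar in distilled water, pH 5.5 ± 0.2 at 25 °C. Sterilized 5 mm paper discs were loaded with DMSO test solution at 100 µg/10 µL and dried. Plates were held 1 h refrigerated, then incubated 24 h at 37 °C. Zone of inhibition was measured in mm.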

SMILES | Activity (Escherichia coli) | zone of inhibition at 100 µg/mL (Staphylococcus aureus) [mm] | zone of inhibition at 100 µg/mL (Candida albicans) [mm]
Clc1ccc(Cn2cc(Cn3cc(C(c4ccccc4)c4cn(Cc5cn(Cc6ccc(Cl)cc6)nn5)c5ccc(Br)cc45)c4cc(Br)ccc43)nn2)cc1 | inactive | 16 | 21
COc1ccc(Cn2cc(Cn3cc(C(c4ccccc4)c4cn(Cc5cn(Cc6ccc(OC)cc6)nn5)c5ccccc45)c4ccccc43)nn2)cc1 | inactive | 18 | 16
O=C(O)c1cn(C2CC2)c2cc(N3CCNCC3)c(F)cc2c1=O [CIPROFLOXACIN] |  | 22 | 
CC(=O)N1CCN(c2ccc(OCC3COC(Cn4ccnc4)(c4ccc(Cl)cc4Cl)O3)cc2)CC1 (configuration not stated) [KETOCONAZOLE] |  |  | 24
COc1ccc(C(c2c(C)n(Cc3cn(Cc4ccc(Cl)cc4)nn3)c3ccccc23)c2c(C)n(Cc3cn(Cc4ccc(Cl)cc4)nn3)c3ccccc23)cc1 | inactive | 16 | 20
Cc1c(C(c2ccccc2)c2c(C)n(Cc3cn(Cc4ccccc4)nn3)c3ccccc23)c2ccccc2n1Cc1cn(Cc2ccccc2)nn1 | inactive | 20 | 16
Cc1c(C(c2ccccc2)c2c(C)n(Cc3cn(Cc4ccc(Cl)cc4)nn3)c3ccccc23)c2ccccc2n1Cc1cn(Cc2ccc(Cl)cc2)nn1 | inactive | 17 | 19
COc1ccc(C(c2cn(Cc3cn(Cc4ccccc4)nn3)c3ccccc23)c2cn(Cc3cn(Cc4ccccc4)nn3)c3ccccc23)cc1 | inactive | 19 | 17
Clc1ccc(Cn2cc(Cn3cc(C(c4ccccc4)c4cn(Cc5cn(Cc6ccc(Cl)cc6)nn5)c5ccccc45)c4ccccc43)nn2)cc1 | inactive | 17 | 20
Brc1ccc2c(c1)c(C(c1ccccc1)c1cn(Cc3cn(Cc4ccccc4)nn3)c3ccc(Br)cc13)cn2Cc1cn(Cc2ccccc2)nn1 | inactive | 16 | 21
Cc1c(C(c2ccc(Cl)cc2)c2c(C)n(Cc3cn(Cc4ccccc4)nn3)c3ccccc23)c2ccccc2n1Cc1cn(Cc2ccccc2)nn1 | inactive | 20 | 18
COc1ccc(C(c2cn(Cc3cn(Cc4ccccc4)nn3)c3ccc(Br)cc23)c2cn(Cc3cn(Cc4ccccc4)nn3)c3ccc(Br)cc23)cc1 | inactive | 20 | 16
Cc1c(C(c2ccc(Cl)cc2)c2c(C)n(Cc3cn(Cc4ccc(Cl)cc4)nn3)c3ccccc23)c2ccccc2n1Cc1cn(Cc2ccc(Cl)cc2)nn1 | inactive | 19 | 18
COc1ccc(C(c2cn(Cc3cn(Cc4ccc(Cl)cc4)nn3)c3ccccc23)c2cn(Cc3cn(Cc4ccc(Cl)cc4)nn3)c3ccccc23)cc1 | inactive | 16 | 21
COc1ccc(Cn2cc(Cn3cc(C(c4ccc(OC)cc4)c4cn(Cc5cn(Cc6ccc(OC)cc6)nn5)c5ccccc45)c4ccccc43)nn2)cc1 | inactive | 18 | 16
Clc1ccc(Cn2cc(Cn3cc(C(c4ccc(Cl)cc4)c4cn(Cc5cn(Cc6ccc(Cl)cc6)nn5)c5ccccc45)c4ccccc43)nn2)cc1 | inactive | 20 | 16
c1ccc(Cn2cc(Cn3cc(C(c4ccccc4)c4cn(Cc5cn(Cc6ccccc6)nn5)c5ccccc45)c4ccccc43)nn2)cc1 | inactive | 20 | 16
